ChEMBL document CHEMBL1135898, “Synthesis and antimycobacterial activity of 6-arylpurines: the requirements for the N-9 substituent in active antimycobacterial purines” (J Med Chem, 2002)
Converted amounts (≈) assume the structure as drawn.

What was measured:
[1] = tested on: Mycobacterium avium; experiment: Minimum Inhibitory Concentration against drug-resistant strain of Mycobacterium tuberculosis avium; format: functional
Method in brief: (§1)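 MICs by microplate alamar blue assay against M. tuberculosis strains resistant to isoniazid (ATCC 35822), rifampin (ATCC 35838), ethambutol, kanamycin or ciprofloxacin, drug-sensitive strain Erdman, and M. avium (ATCC 25291). MIC = minimum concentration giving 90% growth inhibition.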

[2] = tested on: Mycobacterium tuberculosis; experiment: Minimum Inhibitory Concentration against drug-resistant strain of Mycobacterium tuberculosis Erdman; format: functional; method in brief: as §1

SMILES: Clc1nc(-c2ccco2)c2ncn(Cc3ccccc3)c2n1
- MIC [1]: 25 µg/mL (≈ 80.5 µM)
- MIC [2]: 12.5 µg/mL (≈ 40.2 µM)
